{"source": "paper PMC4229952", "about": "(Molecular cancer therapeutics, 2014)", "molecules": {"B1": {"name": "GIPC PDZ domain PDZ (protein)", "chain": "EVEVFKSEDALGLTITDNGAGYAFIKRIKEGSVIDHIHLISVGDMIEAINGQSLLGCRHYEVARLLKELPRGRTFTLKLTE"}}, "key": {"recombinant GIPC PDZ": {"molecular_target": "T1, recombinant GIPC PDZ (Homo sapiens, UniProt O14908)", "T1 sequence (O14908 133-213 limits assumed)": "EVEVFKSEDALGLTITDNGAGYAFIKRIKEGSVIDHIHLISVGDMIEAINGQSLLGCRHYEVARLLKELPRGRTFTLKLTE", "test": "Surface plasmon resonance binding to recombinant GIPC PDZ", "outline": "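Recombinant GIPC PDZ was amine-coupled to a CM5 chip with NHS/EDC at pH 5.5, the optimum found by pH scouting. Lipidated peptide analyte was diluted in HBS-EP from 10×Kd to 0.1×Kd. Runs used the instrument's kinetic/affinity workflow, and Kd was derived from sensorgram analysis.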"}, "ASPC-1 cells": {"test_system": "ASPC-1 cells", "test": "Thymidine incorporation", "assay_type": "cell-based, human", "conditions": "for anti-proliferative activity, screening of lipidated peptides: ASPC-1 cells, [3H] thymidine incorporation, Figure 3A", "outline": "(§1)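 About 2×10⁴ cells per well in 24-well plates were cultured with peptides, including a palmitoylated scrambled-sequence control, for the indicated time. Media were RPMI-1640 with 10% FBS for ASPC-1 and DMEM with 10% FBS for MiaPaca-2. [³H]thymidine was then added for 4 h. Cells were washed in ice-cold PBS, fixed in chilled methanol and lysed in 0.1 N NaOH, and TCA-precipitable radioactivity was counted. Error bars are SD; t-test.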"}, "MiaPaca-2 cells": {"test_system": "MiaPaca-2 cells", "test": "Thymidine incorporation", "assay_type": "cell-based, human", "conditions": "MiaPaca-2, AP1063 as control, Figure 3D", "outline": "as §1"}, "[1]": {"test_system": "Endoglin-GIPC interaction", "test": "Immunoprecipitation of endoglin-GIPC interaction", "assay_type": "cell-based, human", "conditions": "ASPC-1 and MiaPaca-2 cell lines, Figure 3B"}, "[2]": {"test_system": "subcutaneous ASPC-1 tumor", "test": "Subcutaneous ASPC-1 tumor model, intratumoral peptide injection", "assay_type": "in vivo, SCID mice", "conditions": "subcutaneous ASPC-1 model, compared to AP1063, Supplementary Figure S2", "outline": "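Male SCID mice aged 6–8 weeks received 5×10⁶ ASPC-1 cells in 100 μl PBS subcutaneously in the right flank. After 9 days they were randomized (n=7 per group) to daily intratumoral peptide at 500 μg/mouse/day in PBS containing 80% DMSO for 3 weeks; comparator was a scrambled palmitoylated peptide. Tumors were fixed in 10% neutral buffered formalin for 24 h, paraffin-embedded and immunostained (DAB, hematoxylin counterstain). t-test.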"}, "Smad-1/5 phosphorylation": {"test_system": "Smad-1/5 phosphorylation", "test": "Western blot of Smad phosphorylation and expression", "assay_type": "cell-based, human", "conditions": "Figure 5B", "outline": "(§2)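 Whole-cell lysates were made in NP-40 buffer with protease and phosphatase inhibitors and cleared at 12,000 rpm for 10 min at 4 °C. Proteins were separated by SDS-PAGE, transferred to PVDF, immunoblotted and detected by chemiluminescence. Cells were harvested at 70–80% confluence.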"}, "[3]": {"test_system": "Id-1, E-cadherin expression", "test": "Western blot of differentiation markers", "assay_type": "cell-based, human", "conditions": "Figure 6B", "outline": "as §2"}, "[4]": {"molecular_target": "T2, Endoglin C-terminal peptide AP1013 (N-myristoyl-PCSTSSMA) (Homo sapiens)", "T2 chain": "Myristoyl-PCSTSSMA", "test": "SPR"}}, "note": "Ends that are not written are not given here. Peptide text beside a SMILES is read from it. * marks the point of attachment. Palmitoyl = CCCCCCCCCCCCCCCC(=O)*; Myristoyl = CCCCCCCCCCCCCC(=O)*"}
{"molecule": "CCCCCCCCCCCCCC(=O)N1CCC[C@H]1C(=O)N[C@@H](CS)C(=O)N[C@@H](CO)C(=O)N[C@H](C(=O)N[C@@H](CO)C(=O)N[C@@H](CO)C(=O)N[C@@H](CCSC)C(=O)N[C@@H](C)C(=O)O)[C@@H](C)O", "note": "[AP1013, Myristoyl-PCSTSSMA] (Myristoyl-PCSTSSMA-OH)", "values": [{"measurement": "Kd", "setting": "recombinant GIPC PDZ", "value": "7.1 ± 2.8", "unit": "µM"}]}
{"molecule": "Ac-PCSTSSMA [AP1030]", "values": [{"measurement": "anti-proliferative activity, screening of lipidated peptides", "setting": "ASPC-1 cells", "value": "ineffective"}]}
{"molecule": "Palmitoyl-PCSTSSMA [AP1032]", "values": [{"measurement": "inhibition of proliferation", "setting": "ASPC-1 cells; ASPC-1, AP1063 as control, Figure 3C", "value": "inhibited proliferation"}, {"measurement": "anti-proliferative activity, screening of lipidated peptides", "setting": "ASPC-1 cells", "value": "highest anti-proliferative activity"}, {"measurement": "inhibition of proliferation", "setting": "MiaPaca-2 cells", "value": "inhibited proliferation"}, {"measurement": "inhibition of endoglin-GIPC interaction", "setting": "[1]", "value": "effectively inhibited endoglin-GIPC interaction"}, {"measurement": "microvessel density (MVD)", "setting": "[2]", "value": "significant decrease in MVD"}, {"measurement": "necrotic area", "setting": "[2]", "value": "increased necrotic area"}, {"measurement": "Smad-1/5 phosphorylation", "setting": "Smad-1/5 phosphorylation", "value": "clearly inhibits"}, {"measurement": "expressions of Smad1 and Smad 2", "setting": "Smad-1/5 phosphorylation", "value": "also inhibited"}, {"measurement": "Id-1 expression", "setting": "[3]; ASPC-1 and MiaPaca-2, 100 μmol/L peptide", "value": "inhibited Id-1 expression"}, {"measurement": "E-cadherin expression", "setting": "[3]; Western blot, 100 μmol/L peptide", "value": "did not significantly increase"}]}
{"molecule": "Palmitoyl-SMTSCAPS [AP1063]", "values": [{"measurement": "inhibition of endoglin-GIPC interaction", "setting": "[1]", "value": "could not"}]}
{"molecule": "myristoyl-PCSTSS[K(εN-benzoyl)]A [AP1035]", "values": [{"measurement": "anti-proliferative activity, screening of lipidated peptides", "setting": "ASPC-1 cells", "value": "not superior to the corresponding non-modified AP1013"}]}
{"molecule": "myristoyl-PCST[K(εN-benzoyl)]SMA [AP1036]", "values": [{"measurement": "anti-proliferative activity, screening of lipidated peptides", "setting": "ASPC-1 cells", "value": "not superior to the corresponding non-modified AP1013"}]}
{"molecule": "B1", "values": [{"measurement": "Kd", "setting": "[4]", "value": 7.1, "unit": "µM"}]}
